Bioassay records: PubChem, The Scripps Research Institute Molecular Screening Center
V1aR counter – counter-screen for oxytocin receptor agonists: human V1a receptor agonists; activation, % at 3 µM; P37288; actives 0.25% (n = 320,000); CHO-V1R cells, Fluo-8 calcium fluorescence, agonist mode; 0% DMSO, 100% 3 nM vasopressin;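 active = activation above the mean activation of all tested compounds plus 3 SD, per screening run, cut at about 20% in these data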;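 also: signal is peak over basal fluorescence ratio across a 100 second FLIPR read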
Target sequence (P37288 whole entry, looked up): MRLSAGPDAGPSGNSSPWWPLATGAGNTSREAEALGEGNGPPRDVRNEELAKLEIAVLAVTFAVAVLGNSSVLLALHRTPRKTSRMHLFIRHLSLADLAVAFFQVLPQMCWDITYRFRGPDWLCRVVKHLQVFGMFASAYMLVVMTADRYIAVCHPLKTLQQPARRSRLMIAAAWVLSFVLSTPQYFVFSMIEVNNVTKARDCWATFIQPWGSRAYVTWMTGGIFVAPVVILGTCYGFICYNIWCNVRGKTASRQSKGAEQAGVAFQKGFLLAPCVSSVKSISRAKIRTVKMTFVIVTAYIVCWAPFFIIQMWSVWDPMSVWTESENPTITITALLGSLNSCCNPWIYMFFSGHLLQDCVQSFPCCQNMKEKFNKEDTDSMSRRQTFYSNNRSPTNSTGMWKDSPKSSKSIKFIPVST
TRPN1 ag – agonists of zebrafish TRPN1 channel; HEK293 zebrafish TRPN1-YFP, Fluo-8 calcium fluorescence; 100% = response to 87 µM carbachol; activation, % at 3 µM; actives 0.18% (n = 220,000); AID 1424;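 active = activation above its plate's cutoff, the mean activation of test wells on that plate plus 3 SD, cut at about 19% in these data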
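Material: zebrafish TRPN1-YFP in HEK293 cells; Doses: single test compound dose, 3 µM nominal, 0.3% DMSO; Timing: dye loading 1 h at 37 °C, then 30 min room temperature; Technique: intracellular calcium fluorescence with Fluo-8; Benchmarks: high carbachol 87 µM, low DMSO alone.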
OXTR potentiator – human OXTR potentiation; AID 2445; CHO-OTR cells, Fluo-8 calcium fluorescence, potentiator mode; 0% = oxytocin EC15, 100% = EC100; actives 0.061% (n = 320,000); P30559; activation, % at 3 µM;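 active = activation above that plate's cutoff, the mean activation of tested compounds plus 3 SD, cut at about 6.6% in these data, passing the limit was not always enough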
Target sequence (P30559 whole entry, looked up): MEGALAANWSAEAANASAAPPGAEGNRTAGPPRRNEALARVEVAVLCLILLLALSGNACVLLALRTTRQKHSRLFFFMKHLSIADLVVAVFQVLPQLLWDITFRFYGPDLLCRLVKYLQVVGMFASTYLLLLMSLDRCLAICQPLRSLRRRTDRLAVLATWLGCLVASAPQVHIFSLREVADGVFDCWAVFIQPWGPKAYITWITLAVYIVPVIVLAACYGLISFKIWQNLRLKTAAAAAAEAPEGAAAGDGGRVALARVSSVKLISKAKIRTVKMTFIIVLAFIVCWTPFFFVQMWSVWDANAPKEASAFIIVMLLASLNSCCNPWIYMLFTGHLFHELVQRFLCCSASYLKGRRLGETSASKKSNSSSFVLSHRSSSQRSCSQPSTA
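Measured by – Fluo-8 calcium dye fluorescence · Test system – human OTR in CHO cells · Dosing – one concentration, 3.0 µM compound · Controls – EC15 oxytocin alone as 0%, 75 nM oxytocin as 100% · Evaluation – normalized max/min fluorescence ratio, % activation · Timing – 6 min pre-incubation, 100 s read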
OXTR ag – activates the human oxytocin receptor; CHO-OTR cells, Fluo-8 calcium fluorescence; normalized: DMSO 0%, oxytocin 100%; activation, % at 3 µM; actives 0.32% (n = 320,000); AID 2435;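 active = activation above the mean of all tested compounds plus 3 SD, cutoff set per screening run, cut at about 20% in these data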;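 also: peak over basal fluorescence ratio from a 100 s FLIPR kinetic read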
TRPML3 ag – human mucolipin-3 channel agonism | HEK293 TRPML3-YFP, Fluo-8 calcium fluorescence; 100% = the carbachol control signal | AID 1448 | actives 0.29% (n = 220,000) | activation, % at 3 µM | Q8TDD5;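 active = activation above its plate's cutoff, the mean activation of the plate's test wells plus 3 SD, cut at about 12% in these data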
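Test system – HEK293 line with stable expression of human TRPML3-YFP channel · Control set – carbachol 87 µM final as high control (100%), DMSO as low control (0%) · Signal – Fluo-8 calcium dye fluorescence, ex 470-495, em 515-575 nm · Incubation – 1-h 37 °C dye load, 5-s basal, 120-s post-compound reads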
TRPN1 ag 2 – activates zebrafish TRPN1, counter-screen for TRPML3 agonists | HEK293 zebrafish TRPN1-YFP, Fluo-8 calcium fluorescence; scaled: carbachol wells 100%, DMSO wells 0% | activation, % at 3 µM | shares compounds with TRPML3 ag | actives 10% (n = 310) | AID 1525;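 active = mean activation over replicates above a set limit taken from the earlier TRPN1 channel primary screen, cut at about 19% in these data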
TRPML3 confirm – confirmation of human TRPML3 channel agonists. shares compounds with TRPML3 ag. AID 1526. activation, % at 3 µM. HEK293 TRPML3-YFP, Fluo-8 calcium fluorescence; 100% set by carbachol, 0% by DMSO. actives 80% (n = 310);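 active = activation above a set limit derived from the earlier primary screen, cut at about 12% in these data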
OXTR ag confirm – confirmation of human oxytocin receptor agonists. shares compounds with OXTR ag. CHO-OTR cells, Fluo-8 calcium fluorescence, agonist. activation, % at 3 µM. actives 20% (n = 390);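 active = mean activation above about 20% derived from the earlier single-dose screen, limit read from the data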;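 also: peak over minimum fluorescence ratio per well during a 100 second FLIPR read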
V1R ag counter 3x – activates V1a receptor in oxytocin agonist counter-screen. actives 10% (n = 390). shares compounds with OXTR ag. activation, % at 3 µM. CHO-V1R cells, Fluo-8 calcium fluorescence;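 active = mean activation over triplicate exceeds the hit threshold set in the earlier primary screen, cut at about 20% in these data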;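 also: peak over basal fluorescence ratio within a 100 second read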
V1R ag confirm – human V1a receptor agonism, confirmation | shares compounds with V1aR counter | CHO-V1R cells, Fluo-8 calcium fluorescence, agonist | activation, % at 3 µM | actives 20% (n = 180);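 active = average activation exceeds primary screen hit cutoff, cut at about 21% in these data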;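 also: peak over basal fluorescence ratio during a 100 s FLIPR read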
OXTR ag counter – OXTR agonism, counter-screen for V1R agonists; shares compounds with V1aR counter; CHO-OTR cells, Fluo-8 calcium fluorescence, agonist; activation, % at 3 µM; actives 10% (n = 180); AID 434969;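 active = mean activation over three repeats above the cutoff from the earlier oxytocin receptor agonist screen, cut at about 20% in these data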;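 also: peak over minimum fluorescence ratio within a 100 second FLIPR read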
A number is an active result; i = inactive; nt = not tested or not shown. Rows were chosen to be rich in hits. Some 0.55% of all compounds tested hit in one or more screens of this group.

SMILES | V1aR counter | TRPN1 ag | OXTR potentiator | OXTR ag | TRPML3 ag | OXTR ag confirm | V1R ag counter 3x | others
CCCCn1c(N)c(N(CC(C)C)C(=O)c2ccc(-c3ccc(Cl)cc3)o2)c(=O)[nH]c1=O | i | nt | i | i | nt | nt | nt
Nn1c(SCC(=O)Nc2cccnc2Cl)nnc1-c1ccccc1 | i | nt | i | i | nt | nt | nt
N#C/C(=N\Nc1ccccc1)C(N)=S | i | i | i | i | i | nt | nt
CCCCN1C(=O)/C(=C/C=C2\Oc3ccccc3N2CC)SC1=S | nt | i | nt | nt | i | nt | nt
COc1cc(C(=O)NC(=S)NNC(=O)[C@H]2C[C@@H]2c2ccccc2)cc(OC)c1OC | i | i | i | 27.6 | 13.9 | i | i | TRPN1 ag 2=25.1;TRPML3 confirm=32.6
C=CC[C@@H]1C=C(C)C[C@H](C)C[C@H](OC)[C@H]2O[C@@](O)(C(=O)C(=O)N3CCCC[C@H]3C(=O)O[C@H](/C(C)=C/[C@@H]3CC[C@@H](O)[C@H](OC)C3)[C@H](C)[C@@H](O)CC1=O)[C@H](C)C[C@@H]2OC | i | nt | i | i | nt | nt | nt
Cc1ccc(S(=O)(=O)N(C)c2c(C)ccc(S(=O)(=O)N3CCN(C)CC3)c2C)cc1 | i | i | i | i | i | nt | nt
O=C(OCCN1C(=O)c2cccc3c(N4CCOCC4)ccc(c23)C1=O)c1ccc(Cl)cc1Cl | i | i | i | i | i | nt | nt
CCOC(=O)c1c(C)nn(Cc2cccc(Cl)c2)c1N | i | i | i | i | i | nt | nt
CCN(CC)c1ccc2cc(-c3nc4ccccc4n3C)c(=O)oc2c1 | i | i | i | i | i | nt | nt
Cc1ccc(OCCCC(=O)NNC(=O)c2ccccn2)cc1 | i | nt | i | i | nt | nt | nt
Cc1ccsc1/C=N/NC(=O)c1nnn(-c2nonc2N)c1C(C)C | i | nt | i | 21.7 | nt | i | i
Cc1cc(C)c2c(=O)n(CC(=O)Nc3ccc(Br)c(C)c3)sc2n1 | i | i | i | 37.4 | i | i | i
Cc1cc(SCC(=O)OCC(=O)N(C)C2CCS(=O)(=O)C2)c(C)cc1Br (stereo unspecified) | i | nt | i | 21.1 | nt | i | i
CN1C(=O)c2cccc3c(Cl)ccc(c23)C1=O | i | i | i | i | i | nt | nt
CC1CN(c2ccc([N+](=O)[O-])c(NCCOc3ccccc3)c2)CC(C)N1 (stereo unspecified) | i | nt | i | 24.2 | nt | i | i
COc1ccc(NC(=O)N(C)C[C@H]2Oc3c(NC(=O)c4nc5ccccc5s4)cccc3C(=O)N([C@@H](C)CO)C[C@H]2C)cc1 | i | nt | i | i | nt | nt | nt
Cc1csc(N/N=C/c2ccc([N+](=O)[O-])cc2)n1 | i | nt | i | i | nt | nt | nt
CC1(C)CC(=O)C([N+](=O)[O-])=C(NCCCC(=O)O)C1 | i | i | i | i | i | nt | nt
C[C@@H]1CN([C@H](C)CO)C(=O)c2cc(NC(=O)Nc3ccc(C(F)(F)F)cc3)ccc2O[C@H]1CN(C)S(=O)(=O)c1cccs1 | i | nt | i | i | nt | nt | nt
CCCC(=O)c1ccc(N2CCN(C(=O)c3ccccc3Br)CC2)c(F)c1 | i | i | i | 19.6 | i | i | i
CCOC(=O)c1csc(NC(=O)CSc2nnnn2-c2ccc3c(c2)OCCO3)n1 | i | i | i | 22.8 | i | i | i
O=C(COC(=O)c1ccc[n+]([O-])c1)Nc1ccc([N+](=O)[O-])cc1Cl | i | nt | i | i | nt | nt | nt
CC(C)(C)CN1C(=O)C(=O)NC[C@@H]1CCCCN | i | nt | i | i | nt | nt | nt
Cc1ccc(S(=O)(=O)c2c(C)cc(C)nc2Oc2cccc(C(F)(F)F)c2)cc1 | i | i | i | i | 14.1 | nt | nt | TRPN1 ag 2=i;TRPML3 confirm=41.7
SMILES | V1aR counter | TRPN1 ag | OXTR potentiator | OXTR ag | TRPML3 ag | OXTR ag confirm | V1R ag counter 3x | others
Cc1cc(C)c2c(=O)n(CC(=O)Nc3cccc(Cl)c3C)sc2n1 | i | 21.4 | i | 41.6 | i | 20.0 | 21.0
C=C(C)CN1CCN(S(=O)(=O)c2ccc(C)c(N(C)S(=O)(=O)c3ccc(C)cc3)c2C)CC1 | i | i | i | i | 59.8 | nt | nt | TRPN1 ag 2=i;TRPML3 confirm=77.7
COc1ccc(C(=O)N(NC(=O)Oc2ccccc2)C(C)(C)C)cc1 | i | i | i | i | 13.3 | nt | nt | TRPN1 ag 2=i;TRPML3 confirm=i
O=C(COc1ccc2ccc(=O)oc2c1)Nc1cccc(S(=O)(=O)N2CCCCC2)c1 | i | nt | i | 21.1 | nt | i | i
CC(C)c1c(C(=O)N/N=C/c2cccs2)nnn1-c1nonc1N | i | nt | i | 19.7 | nt | i | i
CC(Oc1ccc(F)cc1)C(=O)Nc1ccc(S(=O)(=O)NC2=NCCCCC2)cc1 (stereo unspecified) | i | nt | i | 24.9 | nt | 27.9 | i
COc1cc(NC(=O)c2cccc(S(=O)(=O)N3CCCCC3)c2)cc(OC)c1OC | i | nt | i | i | nt | nt | nt
Cc1ccccc1OCCNc1cc(N2CC(C)NC(C)C2)ccc1[N+](=O)[O-] (stereo unspecified) | i | i | i | 20.3 | i | i | i
O=C1c2cccc3c(N4CCCCC4)ccc(c23)C(=O)N1CCO | 22.3 | i | i | i | 12.8 | nt | nt | TRPN1 ag 2=i;TRPML3 confirm=i;V1R ag confirm=31.7;OXTR ag counter=i
CN(C)c1ccc(/C=C(/C(=O)c2ccc(Cl)cc2Cl)n2cncn2)cc1 | 28.8 | i | i | 21.5 | 11.6 | nt | nt | TRPN1 ag 2=21.9;TRPML3 confirm=11.9
O=C(Nc1ccc(Cl)c(Cl)c1)c1cccc(S(=O)(=O)NCc2cccnc2)c1 | i | i | i | 20.3 | i | i | i
Cc1ccc(OC(=O)c2ccc(Br)o2)cc1 | i | i | i | 26.8 | i | i | i
O=C(O)c1csc(N/N=C/c2ccc(Br)cc2)n1 | nt | i | nt | nt | 31.9 | nt | nt | TRPN1 ag 2=i;TRPML3 confirm=42.0
O=[N+]([O-])c1ccc(C2Oc3ccccc3C3CC(c4ccccc4)=NN32)s1 (stereo unspecified) | i | i | i | i | i | nt | nt
Cc1ccc(S(=O)(=O)/N=C(\CCl)N2CCOCC2)cc1 | i | i | i | i | i | nt | nt
Cc1n[nH]c(C)c1S(=O)(=O)N(CC(=O)NC1CCCC1)c1ccc(C(C)C)cc1 | i | i | i | i | i | nt | nt
CC1CCN(C(=O)C2CCN(S(=O)(=O)c3cnc[nH]3)CC2)CC1 | i | i | i | i | i | nt | nt
CC1(c2ccc([N+](=O)[O-])cc2)NC(=O)N(CC(=O)Nc2cccnc2Cl)C1=O (stereo unspecified) | i | nt | i | 20.7 | nt | i | i
